SENP6 inh = SENP6 protease inhibitors, primary screen, biochemical, luminescence, uHTS. hit rate 1.8% among 330,000. inhibition, % at 10 µM. Recombinant SENP6 catalytic domain, aminoluciferin luminescence. AID 2599, 2010;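 active means inhibition above about 50% at the single tested dose, limit read from the data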;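 further: plate controls were DMSO wells with enzyme for no effect and DMSO wells lacking enzyme for full effect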
Platelet DG rel = inhibitors of platelet dense granule secretion, primary screen, cell-based, MLPCN, human platelets; human platelet-rich plasma, SFLLRN dense granule ATP release, luminescence; inhibition, %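 (compounds screened at 7.5 µM in platelet-rich plasma)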; hit rate 0.22% among 300,000; AID 1663, 2009;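 active means mean replicate score, as percent of positive control, at or above 50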
SENP8 block-1 = human SENP8 protease inhibitors, primary screen, biochemical, fluorescence, Nedd8 protein substrate, uHTS. Sentrin-specific protease 8 (Homo sapiens), Q96LD8. recombinant SENP8. hit rate 0.64% among 360,000. inhibition, % at 20 µM; in the data active means inhibition mostly above about 40%, no sharp cut-off; inactive means mostly below about 27%
Target sequence (Q96LD8 whole entry, looked up): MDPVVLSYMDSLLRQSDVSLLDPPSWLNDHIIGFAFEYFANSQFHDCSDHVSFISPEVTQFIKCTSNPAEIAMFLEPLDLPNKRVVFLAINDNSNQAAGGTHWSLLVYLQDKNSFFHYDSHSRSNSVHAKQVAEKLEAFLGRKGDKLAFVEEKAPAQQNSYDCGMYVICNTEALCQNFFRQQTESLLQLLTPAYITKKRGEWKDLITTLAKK
SENP1 inh = human SENP1 catalytic domain inhibitors, primary screen, biochemical, FRET, uHTS; Sentrin-specific protease 1 (Homo sapiens), Q9P0U3; inhibition, % at 10 µM; recombinant SENP1 catalytic domain, CyPet-SUMO1-YPet FRET cleavage; hit rate 0.21% among 360,000;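 active means inhibition at least 30% at 10 µM, raw YFP signal under a set limit, fluorescence ratio 0.5 to 1.5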;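 further: 0% = enzyme with DMSO and 100% = no enzyme wells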
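Test system: human SENP1 catalytic domain; medium: Tris pH 8 buffer plus EDTA, NaCl, BME, BSA, NP40, catalase; incubation: 50 min reaction at room temperature; technique: FRET, CFP and YFP emission; controls: no-enzyme low control and enzyme-plus-DMSO high control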
SENP8 block-2 = SENP8 protease inhibitors, primary screen, biochemical, luminescence; Sentrin-specific protease 8 (Homo sapiens), Q96LD8; purified SENP8, Z-RLRGG-aminoluciferin cleavage; inhibition, % at 10 µM; hit rate 1.2% among 330,000; AID 2540, 2010; in the data active means inhibition above about 50%
SENP7 block = SENP7 protease inhibitors, primary screen, biochemical, luminescence, uHTS; Sentrin-specific protease 7 (Homo sapiens), Q9BQF6; recombinant SENP7, Z-RLRGG-aminoluciferin luminescence, 40 min; inhibition, % at 5 µM; hit rate 1.5% among 330,000;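 active means inhibition above about 50% at the single test dose, limit read from the data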;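 further: plate controls were DMSO with enzyme for no effect and no enzyme buffer wells for full effect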
Target sequence (Q9BQF6 706-1050 limits assumed): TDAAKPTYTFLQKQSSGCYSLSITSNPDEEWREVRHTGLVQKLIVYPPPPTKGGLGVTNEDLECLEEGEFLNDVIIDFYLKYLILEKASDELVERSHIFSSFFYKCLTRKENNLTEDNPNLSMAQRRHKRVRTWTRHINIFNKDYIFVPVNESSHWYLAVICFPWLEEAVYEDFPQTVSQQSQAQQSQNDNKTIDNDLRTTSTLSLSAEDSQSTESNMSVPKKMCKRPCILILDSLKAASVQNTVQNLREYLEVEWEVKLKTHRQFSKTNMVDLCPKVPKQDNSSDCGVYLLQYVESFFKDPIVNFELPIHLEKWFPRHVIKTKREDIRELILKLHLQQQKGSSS
SENP8 conf = SENP8 protease inhibitors, retest, confirmation, biochemical, luminescence, single concentration. hit rate 40% among 6,200. Recombinant SENP8, Z-RLRGG-aminoluciferin luminescence, 60 min. inhibition, % at 12.5 µM. shares compounds with SENP7 block. AID 488912, 2010;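 active means mean inhibition across replicates above about 50%, limit read from the data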
SENP6 confirm = SENP6 protease inhibitors, confirmation, biochemical, luminescence, single concentration; shares compounds with SENP7 block; recombinant SENP6, Z-RLRGG-aminoluciferin luminescence; inhibition, % at 12.5 µM; hit rate 58% among 6,200; AID 488915, 2010
SENP7 conf = SENP7 protease inhibitors, retest, confirmation, biochemical, luminescence, single concentration; shares compounds with SENP7 block; recombinant SENP7, Z-RLRGG-aminoluciferin luminescence, 40 min; inhibition, % at 12.5 µM; hit rate 69% among 6,200; AID 488917, 2010
Casp3 SENP sel = caspase-3 protease inhibitors, confirmation, selectivity assay for SENP inhibitor project, biochemical, single concentration | shares compounds with SENP7 block | purified caspase-3, Z-DEVD-aminoluciferin luminescence, 60 min | inhibition, % at 12.5 µM | hit rate 60% among 6,200 | AID 488918, 2010;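 active means mean inhibition above about 50%, limit read from the data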;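 further: plate controls were enzyme with DMSO for no effect and wells without caspase-3 for full effect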
SENP luc ctr = counter-screen for SENP inhibitors: luminescence interference. shares compounds with SENP7 block. Pre-incubated SENP8/Z-RLRGG-aminoluciferin, luciferase luminescence interference. inhibition, % at 12.5 µM. hit rate 39% among 6,200. AID 488919;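 active means mean inhibition above about 50% when retested at one dose, limit read from the data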;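 further: plate controls were DMSO wells with completed reaction for no effect and substrate without enzyme for full effect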
Numbers without * were called inactive; x = no result shown. A selection: hits, their analogues and other compounds. The true share with any hit is near 2.6%.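 How the source made its calls, unless noted: active means mean inhibition above about 50% in the one-dose retest (limit read from the data); inactive means the rest.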

SMILES	SENP6 inh	Platelet DG rel	SENP8 block-1	SENP1 inh	SENP8 block-2	SENP7 block	SENP8 conf	SENP6 confirm	SENP7 conf	Casp3 SENP sel	SENP luc ctr
COC(=O)c1ccc(NC(=O)Nc2ccc(F)c(Cl)c2)cc1	-50	11	4	4	-1	58*	14	18	84*	22	26
CC1=NN(c2ccccc2)C(=O)/C1=C\c1cn(-c2ccccc2)nc1C	2	-4	29	3	-3	3	x	x	x	x	x
C#CCNC(=O)c1ccc(OCc2ccccc2)cc1Cl	75*	-30	11	-1	63*	64*	70*	67*	87*	80*	69*
Cn1c2ccccc2c(=O)c2ccc(-c3ccc4c(c3)OCO4)cc21	72*	-4	-460	-30	58*	73*	37	53*	79*	55*	25
Cc1nc(N)sc1N=Nc1ccccc1C(F)(F)F	18	5	19	0	-8	5	x	x	x	x	x
O=C(Nc1ccccc1)Nc1cccc(Cl)c1	60*	-4	15	2	35	55*	58*	58*	86*	44	71*
COC(=O)c1cc(=O)nc(NN=C2CCCCC2)s1	x	x	15	5	x	x	x	x	x	x	x
O=C(Nc1ccc(F)cc1)Nc1cccnc1Cl	81*	30	16	-1	77*	85*	-7	78*	96*	88*	81*
Cc1c(NS(=O)(=O)c2cc(C(=O)NCc3ccco3)cc(Cl)c2Cl)c(=O)n(-c2ccccc2)n1C	-1	-5	10	-2	2	6	x	x	x	x	x
Nc1ccc(-c2nc3ccc(C(=O)O)cc3s2)cc1	x	14	-407	-114	x	x	x	x	x	x	x
O=C(Nc1c[nH]c(=O)[nH]c1=O)c1cccc(F)c1	-8	2	15	-1	62*	-4	11	3	-10	3	-8
CC1(C)OC(=O)C=C[C@]2(C)[C@H]3CC[C@@]4(C)[C@H](C(=O)O)OC(=O)[C@H]5O[C@]54[C@]3(C)C(=O)C[C@@H]12	7	x	6	0	2	-1	x	x	x	x	x
NS(=O)(=O)c1cnccc1Nc1ccc(Cl)cc1	-8	12	14	1	-7	-2	x	x	x	x	x
COc1ccc(NC(=O)CNC(=O)CC23CC4CC(CC(C4)C2)C3)c(OC)c1	-6	x	-4	3	-1	-7	x	x	x	x	x
COc1ccc(-c2cc(=O)c3c(O)c(OC)c(O)cc3o2)cc1	84*	-4	6	0	83*	87*	90*	90*	99*	89*	55*
CCOC(=O)COc1cc(N)c(Cl)cc1Cl	-39	-2	-14	0	80*	0	2	-1	-4	-1	-6
Cc1ccccc1C(=O)N(Cc1cccs1)C1CCS(=O)(=O)C1 (stereo not given)	-21	2	-3	1	4	-5	x	x	x	x	x
CCOC(=O)c1cc2cc3ccccc3cc2[nH]1	54*	-13	-278	-23	24	38	-25	-24	13	2	-4
CCOc1cc(C2c3c(oc4ccccc4c3=O)C(=O)N2c2nccs2)ccc1O (stereo not given)	-7	1	34	-2	-4	8	x	x	x	x	x
COc1ccccc1C1CC(=O)NC(C)=C1C(=O)OC(C)C (stereo not given)	16	-2	4	0	-5	12	x	x	x	x	x
O=C(/C=C/Nc1cccc(F)c1)c1ccco1	82*	13	-265	-77	52*	73*	-10	72*	94*	85*	78*
O=C(Oc1ccc(-c2ccccc2)cc1)N1CCCCC1	53*	-12	0	0	18	33	-4	-5	-6	-2	-4
O=c1c2c(nc3cc(-c4ccccc4)[nH]n13)CCC2	57*	12	-233	1	19	45	22	16	30	44	7
COc1ccc(N2CCN(C(=O)CN(c3cccc(OC)c3)S(=O)(=O)c3ccccc3)CC2)cc1	-2	15	1	-1	1	1	x	x	x	x	x
COc1ccccc1C(=O)NCC(=O)NNC(=O)C1COc2ccccc2O1 (stereo not given)	-8	-7	-8	1	-2	15	x	x	x	x	x
SMILES	SENP6 inh	Platelet DG rel	SENP8 block-1	SENP1 inh	SENP8 block-2	SENP7 block	SENP8 conf	SENP6 confirm	SENP7 conf	Casp3 SENP sel	SENP luc ctr
CN(CC(=O)Nc1ccccc1C(F)(F)F)C(=O)CSc1nc(N)cc(N)n1	x	x	-10	1	x	x	x	x	x	x	x
Cc1csc(NC(=O)c2ccc3c(c2)OCO3)n1	85*	3	-19	-2	75*	86*	43	80*	96*	90*	82*
O=C(Nc1ccc(Cl)cc1)c1ccc2c(=O)n3c(nc2c1)CCCCC3	-11	2	14	-1	-11	4	x	x	x	x	x
CC(C(=O)OCC(=O)c1cccc([N+](=O)[O-])c1)N1C(=O)C2C3C=CC(C3)C2C1=O (stereo not given)	4	9	8	1	4	0	x	x	x	x	x
Cc1ccc(C(=O)Nc2ccc3c(c2)OCCO3)c(Cl)c1	89*	10	10	2	78*	85*	81*	79*	94*	87*	82*
O=C(Nc1cccc(Cl)c1)c1ccc2ncsc2c1	57*	9	9	1	49	62*	60*	60*	86*	51*	68*
CCCOc1cccc(C(=O)Nc2ccc3c(c2)OCCO3)c1	77*	3	24	-1	53*	66*	69*	67*	86*	59*	55*
COC(=O)c1ccc(-c2nc(-c3cccs3)no2)cc1	92*	x	5	1	87*	98*	78*	88*	89*	88*	38
Oc1c(C=NCc2ccncc2)sc2ccccc12	7	8	x	x	13	2	x	x	x	x	x

High-throughput results (PubChem)
